From BindingDB's records for doi:10.1016/j.bmc.2020.115710 (Indiana University School of Medicine, 2020)

Tests used:
Co-chaperonin GroES [1] = biological target: T1, Co-chaperonin GroES (Escherichia coli, UniProt Q7BGE6); test: Inhibition of Escherichia coli GroEL/ES assessed as inhibition of native malate dehydrogenase treated after denatured malate dehydrogenase completely refold in presence of NfsB nitroreductase
T1 sequence (Q7BGE6 whole entry): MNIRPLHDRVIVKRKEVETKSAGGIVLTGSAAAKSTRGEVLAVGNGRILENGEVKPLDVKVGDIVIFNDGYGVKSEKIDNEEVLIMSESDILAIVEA
Method in brief: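 Native MDH counter-screen with 10 µg/mL E. coli NfsB nitroreductase added to the initial GroEL/ES-dMDH solution. Compounds are added after the EDTA quench, then incubated 10 min at 37°C with NADH to bioactivate nitrofurans. Compounds in the reporter step span 56 µM to 25 nM (3-fold series).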

Co-chaperonin GroES [2] = biological target: T1, Co-chaperonin GroES; test: Inhibition of Escherichia coli GroEL/ES assessed as inhibition of native malate dehydrogenase treated after denatured malate dehydrogenase completely refold
Method in brief: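 Counter-screen on native MDH activity: compounds are added only after GroEL/ES has fully refolded the denatured MDH, so the assay flags compounds that act on the MDH reporter reaction itself. IC50 values are averages from at least five replicates. […] DMSO serves as the negative control.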

O=C1CN(/N=C/c2ccc([N+](=O)[O-])o2)C(=O)N1 [MLS000028500]
IC50 (Co-chaperonin GroES [1]): > 56 µM
IC50 (Co-chaperonin GroES [2]): > 63 µM

O=C(N/N=C/c1ccc([N+](=O)[O-])o1)c1cccs1
IC50 (Co-chaperonin GroES [1]): > 56 µM
IC50 (Co-chaperonin GroES [2]): > 63 µM

O=C(N/N=C/c1ccc([N+](=O)[O-])o1)c1ccccc1
IC50 (Co-chaperonin GroES [1]): > 56 µM
IC50 (Co-chaperonin GroES [2]): > 63 µM

CN(C)c1ccc(C(=O)N/N=C/c2ccc([N+](=O)[O-])o2)cc1
IC50 (Co-chaperonin GroES [1]): > 56 µM
IC50 (Co-chaperonin GroES [2]): > 63 µM

O=C(N/N=C/c1ccc([N+](=O)[O-])o1)c1ccc(Cl)s1
IC50 (Co-chaperonin GroES [1]): > 56 µM
IC50 (Co-chaperonin GroES [2]): > 63 µM

O=C(N/N=C/c1ccc([N+](=O)[O-])o1)c1ccc(O)cc1 [NIFUROXAZIDE]
IC50 (Co-chaperonin GroES [1]): > 56 µM
IC50 (Co-chaperonin GroES [2]): > 63 µM

O=C(N/N=C/c1ccc([N+](=O)[O-])o1)c1ccncc1 [N-[(E)-(5-nitro-2-furanyl)methylideneamino]-4-pyridinecarboxamide]
IC50 (Co-chaperonin GroES [1]): > 56 µM
IC50 (Co-chaperonin GroES [2]): > 63 µM

COc1ccc(C(=O)N/N=C/c2ccc([N+](=O)[O-])o2)cc1
IC50 (Co-chaperonin GroES [1]): > 56 µM
IC50 (Co-chaperonin GroES [2]): > 63 µM
